Bioassay records: PubChem, several laboratories
Ecoli WT expand – growth inhibitors of wild-type E. coli, primary screen, strain BW25113, expanded library, OD600 | OD600 absorbance | growth inhibition, % at 100 µM | 98,000 tested, 0.15% active;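 active = growth inhibition above about 50% at one test dose, limit read from the data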;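 note: growth measured after 20 h incubation at 37 °C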
PostGolgi ctrl – growth inhibition of yeast control strain, primary screen, counter-screen for post-Golgi transport modulator project. efflux-deficient yeast background strain, growth absorbance A615, 16 h. 98,000 tested, 5% active. inhibition, % at 10 µM
hDAT+cocaine – changed hDAT dopamine uptake under cocaine IC80, either direction, primary screen, cocaine antagonist project, cell-based, LLC-PK1 hDAT, [14C]-dopamine uptake, MLSMR. 110,000 tested, 1.3% active. LLC-PK1 hDAT cells, [14C]-dopamine uptake with cocaine IC80; actives deviate in either direction. B-score at 10 µM;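 active = Z score or B-score, a plate-position-corrected score, falls beyond the plate's 99.7% confidence bounds, in either direction; inactive = both scores lie inside the 99.7% bounds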;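 note: scored against the spread of the other compound wells on the same plate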
Target sequence (Q01959 whole entry, looked up): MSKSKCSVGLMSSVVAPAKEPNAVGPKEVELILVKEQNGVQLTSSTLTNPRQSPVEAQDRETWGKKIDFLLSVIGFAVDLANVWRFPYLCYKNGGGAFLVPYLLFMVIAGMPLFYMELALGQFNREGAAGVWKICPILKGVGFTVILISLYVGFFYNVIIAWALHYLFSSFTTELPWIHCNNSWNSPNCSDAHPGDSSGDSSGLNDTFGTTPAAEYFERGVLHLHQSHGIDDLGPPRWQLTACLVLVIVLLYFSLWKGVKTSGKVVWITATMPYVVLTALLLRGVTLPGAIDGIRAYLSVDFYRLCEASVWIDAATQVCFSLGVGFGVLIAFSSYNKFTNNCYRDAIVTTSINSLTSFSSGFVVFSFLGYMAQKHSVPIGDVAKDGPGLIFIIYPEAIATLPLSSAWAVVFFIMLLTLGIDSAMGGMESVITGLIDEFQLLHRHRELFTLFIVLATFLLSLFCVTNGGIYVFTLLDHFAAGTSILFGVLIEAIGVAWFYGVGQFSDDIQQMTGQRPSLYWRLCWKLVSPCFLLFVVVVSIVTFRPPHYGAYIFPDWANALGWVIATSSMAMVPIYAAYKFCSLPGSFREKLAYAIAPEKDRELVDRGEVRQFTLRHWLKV
PostGolgi yeast – phenotypic screen on post-Golgi transport, primary screen; 98,000 tested, 0.9% active; post-Golgi transport phenotypic cell assay; inhibition, % at 10 µM;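 note: yeast cells grown in 1536-well plates; yeast grown about 18 h at 30C before absorbance read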
tolC growth inh – growth inhibitors of E. coli tolC mutant, primary screen, strain BW25113 ΔtolC::kan, 384-well; OD615; 65,000 tested, 2.2% active; growth inhibition, % at 10 µM (by protocol); AID 573, 2007;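 active = growth inhibition at or above a cutoff equal to the mean over every tested compound plus 3 SD, cut at about 60% in these data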;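 note: growth measured after 20 h incubation at 37 °C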
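System: E. coli ΔtolC::kan strain BW25113; Buffer or medium: LB broth supplemented with 50 µg/mL kanamycin; Compound: 10 µM final, single dose; Incubation: bacterial growth with compound for 20 h at 37 °C; Signal: A615 absorbance measurement; Evaluation: growth inhibition in percent.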
D1 mod – D1 CRE-luciferase signal change, two-sided – cell-based, HEK293 D1, dopamine EC30, D1 allosteric modulator project, primary screen | dopamine EC30 potentiation; actives deviate in either direction | B-score at 10 µM | 58,000 tested, 5.9% active;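 active = luminescence count or its row- and column-corrected plate score outside the 99.7% band of the plate's sample wells, on either side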
* marks the source's active call; other numbers are inactive results; · = no result shown. Rows were chosen to be rich in hits. Some 9.3% of all compounds tested hit in one or more screens of this group. Cut-off read from the data, not from the text of the source, unless noted: active = inhibition above about 30%; inactive = the rest.

SMILES | Ecoli WT expand | PostGolgi ctrl | hDAT+cocaine | PostGolgi yeast | tolC growth inh | D1 mod
CNC(=S)NNC(=O)CCn1nc(C)c(Br)c1C | 6.0 | 36.9* | -0.496 | -12.6 | · | ·
OCCn1c(Cl)nc2ccccc21 | · | · | 0.371 | · | · | ·
CCC(C)C(NC(=O)c1ccccc1NC(=O)c1ccc(OC)cc1)C(=O)NCc1ccco1 (configuration not stated) | 6.0 | 5.0 | -1.18 | 4.1 | 11.5 | -4.71*
N#CCc1nc(CSc2nc3ccccc3o2)cs1 | 9.0 | 9.1 | 0.281 | -2.1 | 4.0 | -0.000555
O=c1[nH]c2ccc(Cl)cc2c(-c2ccccc2)c1SC(=S)N1CCOCC1 | -7.0 | 12.5 | 0.56 | 5.8 | · | ·
COC(=O)c1nn(-c2ccccc2)c(Sc2ccc(Br)cc2)c1/C=N/O | 0.0 | 9.4 | -0.941 | 2.8 | · | ·
O=C(COc1ccc(Cl)cc1)N(Cc1ccccc1)c1ccccn1 | -11.0 | 32.6* | 0.989 | -3.9 | · | ·
COc1ccccc1OCC(O)Cn1c(=N)n(Cc2ccccc2)c2ccccc21 (configuration not stated) | 2.0 | -1.5 | 1.4 | -1.6 | 36.3 | -4.73*
CCCc1nc(SCC(=O)N2CCN(c3ccccc3)CC2)c2c(=O)n(C)c(=O)n(C)c2n1 | 2.0 | 4.5 | -0.431 | -3.6 | 2.4 | -1.62
Cc1ccccc1C(=O)NC1CCN(C(=O)N(c2ccccc2)c2ccccc2)CC1 | -2.0 | 10.3 | -0.459 | 11.3 | · | ·
Cc1cc(C)cc(OCC(=O)N2CCCCCC2)c1 | 12.0 | 33.9* | 0.054 | -10.8 | -4.2 | -0.124
N#Cc1ccc(NC(=O)Nc2ccc(Cl)cc2)cc1 | 48.0 | 74.4* | -1.44 | 16.3 | 89.9* | -2.62
O=C(c1ccc(Br)o1)N1CCN=C1SCc1cccnc1 | -7.0 | 0.1 | 2.36* | -2.7 | -14.7 | 1.05
O=C(Nn1nnnc1Nc1ccccc1)C12CC3CC(CC(C3)C1)C2 | 7.0 | 11.8 | -0.914 | 22.2 | 50.5 | -0.447
CCOC(=O)c1cc2nc(-c3ccco3)cc(C(F)(F)F)n2n1 | · | · | 0.0615 | · | · | ·
Nn1cnnc1SCC(=O)Nc1ccc(C2CCCCC2)cc1 | 4.0 | 0.6 | 1.28* | 1.4 | -5.0 | -4.29*
Cc1ccccc1OCC(=O)NCCN1CCCC1 | -3.0 | 34.9* | -0.703 | -3.5 | -8.9 | -0.696
C/C(CC(=O)Nc1ccc(OCc2ccccc2)cc1)=N\NC(=O)C(=O)Nc1ccc(C)c(Cl)c1 | 1.0 | 2.9 | -0.194 | 5.3 | · | ·
O=C(NCCO[N+](=O)[O-])c1cccnc1 | · | · | 0.318 | · | · | ·
Cc1nc2sc(C(c3cccc(F)c3)N3CCC(C)CC3)c(O)n2n1 (configuration not stated) | 2.0 | 30.6* | 1.11 | 10.1 | -7.5 | -0.108
CCOC(=O)C1=C(C)NC(C)=C(C(=O)OCC)C1C(=O)OCC(=O)N1CCc2ccccc2C1 | -6.0 | 0.3 | 1.07 | -2.4 | 16.2 | 1.27
CC(C)(C)n1nnnc1CN(Cc1cccnc1)Cc1ccccc1Cl | 7.0 | 19.9 | 0.00416 | 50.3* | · | ·
COc1ccc(CN(C(=O)CNC(=O)c2ccco2)C(C(=O)NC2CCCC2)c2ccco2)cc1 (configuration not stated) | 1.0 | 38.8* | 0.314 | -9.0 | -3.0 | 0.406
Cc1ccc(OCC(=O)N2CCC(N3CCCCCC3)CC2)cc1 | 3.0 | 34.6* | 0.989 | -2.4 | -4.2 | 0.0136
COc1ccc(Cn2nnnc2CN(Cc2cc3cccc(C)c3[nH]c2=O)C2CCCC2)cc1 | -6.0 | -3.9 | -0.00129 | -3.7 | 41.4 | -3.33*
SMILES | Ecoli WT expand | PostGolgi ctrl | hDAT+cocaine | PostGolgi yeast | tolC growth inh | D1 mod
CN(CC1CCCO1)S(=O)(=O)c1ccc(C(=O)Nc2nc(-c3ccccn3)cs2)cc1 (configuration not stated) | 8.0 | 21.7 | 2.73* | 5.2 | 53.5 | -2.04
C/C(Cl)=C/Cn1c(SCCN2CCOCC2)nc2c1c(=O)[nH]c(=O)n2C | -9.0 | 16.0 | 1.56 | 0.0 | 2.4 | 1.1
CC(C)CNc1c(N)c(=O)oc2ccccc12 | 4.0 | 0.3 | 0.209 | 12.5 | · | ·
COc1ccc(C2(NC(C)=O)CCN(C(=O)c3cccs3)CC2)cc1 | · | · | 0.674 | · | · | ·
NS(=O)(=O)c1ccc(Cc2ncc(C(F)(F)F)cc2Cl)s1 | 10.0 | 11.4 | -1.25 | 8.7 | · | ·
Cc1ccc(/C=C/C(=O)c2c(C)nc3ccccn23)cc1 | -7.0 | 33.2* | 0.486 | -1.8 | · | ·
Cc1ccc(Cl)cc1N1CCN(C(c2ccc(C#N)cc2)c2nnnn2C2CCCC2)CC1 (configuration not stated) | -14.0 | 2.0 | -0.44 | -5.9 | -3.1 | -0.275
COC(=O)c1ccc2c(c1)C(C)(C)C(/C=C/c1ccccc1O)=[N+]2C | 37.0 | 6.0 | -3.58* | -1.6 | · | ·
COc1ccc2[nH]c3c(NCCCN4CCCC4=O)ncnc3c2c1 | 2.0 | 11.0 | 2.92* | -3.3 | · | ·
C=CCn1c(SCc2c(C)noc2C)nc2sc(C)c(C)c2c1=O | -13.0 | 34.9* | 0.768 | -4.3 | · | ·
O=C1C2C3C=CC(O3)C2C(=O)N1CC(O)c1ccccc1 (configuration not stated) | 5.0 | -2.1 | 0.242 | -0.8 | -6.3 | -0.22
Cc1oc(-c2ccc(Cl)cc2)nc1CN1CCCC(C(=O)N2CCN(C(=O)c3ccco3)CC2)C1 (configuration not stated) | 9.0 | 6.6 | 0.0297 | -1.0 | -1.6 | -3.31*
COc1ccccc1-n1nnnc1SCC(=O)NC1CCCC1 | -1.0 | 41.6* | 0.123 | -1.6 | 4.8 | -0.0413
COc1ccc(OC)c(C(c2nnnn2C2CCCC2)N2CCN(c3ccccc3F)CC2)c1 (configuration not stated) | -11.0 | 11.8 | 0.0108 | 8.8 | 23.7 | -1.42
COC(=O)c1ccc(S(=O)(=O)N(Cc2cc3cc4c(cc3[nH]c2=O)OCO4)C2CCCCC2)cc1 | · | · | · | · | -16.0 | -0.0375
CCNc1nc(NCC)nc(OCCOC(C)=O)n1 | · | · | -0.0528 | · | · | ·
COC(=O)c1ccc(N=C2S/C(=C\c3cc(C)n(-c4cccnc4)c3C)C(=O)N2C)cc1 | -6.0 | 32.3* | -0.00366 | 1.6 | · | ·
Cc1ccc(-n2c(-c3ccncc3)nnc2-c2cccs2)cc1 | · | · | 0.16 | · | 13.3 | 7.02*
CCN(CC)C(=O)c1cc2sc3ccccc3c2s1 | 8.0 | 30.4* | 0.598 | -6.9 | 56.3 | 0.124
O=C(c1ccc(Cl)cc1Cl)C1(n2cncn2)Oc2ccccc2C1O (configuration not stated) | -1.0 | 96.0* | -0.033 | 100.2* | 11.6 | -0.644
C=CCn1c(N)c(C(=O)NCc2ccco2)sc1=S | 6.0 | 11.1 | 0.281 | 6.5 | -11.2 | 0.641
Nc1c2c(nc3ccn(Cc4ccccc4)c(=O)c13)CCC2 | 11.0 | 44.5* | 0.851 | 11.2 | 3.7 | -3.23*
O=C(N1CCOCC1)N(CCN1CCOCC1)Cc1cccc2ccccc12 | -3.0 | -0.4 | 0.207 | -6.3 | · | ·
Cc1nnc(SCC(=O)N2CCC(c3noc4ccc(F)cc34)CC2)s1 | -5.0 | 11.9 | -0.00669 | -3.2 | 23.2 | -1.79
COc1ccc(CNC(=O)Nc2cccs2)cc1OC | 2.0 | 4.4 | -1.57 | 3.3 | -10.5 | 0.136
COc1ccc(NS(=O)(=O)c2ccc3c(c2)Cc2ccccc2-3)cn1 | -9.0 | 64.6* | 0.117 | -2.4 | 100.0* | -1.18
